97 compounds from ChEMBL document CHEMBL4513216, “Probing the Open Global Health Chemical Diversity Library for Multistage-Active Starting Points for Next-Generation Antimalarials” (ACS Infect Dis, 2020) can be followed below.

The nature of the data set: Toxicity liver stage against HepG2, at 10uM. Details: test concentration 10 uM, cell line HepG2-A16-CD81EGFP. The format is cell-based. To be noted: human, HepG2-A16-CD81EGFP cells; read-out: INHIBITION
The procedure, abridged: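 Uninfected HepG2-A16-CD81EGFP cells, 3 × 10^3 per well, 1536-well, plated on prespotted compound at 10 μM final, parasite-free screening media added to match infected plates; puromycin 10 μM positive, DMSO 0.5% negative; run in parallel with 48 h PbLuc assay at 37 °C, 5% CO2; viability by CellTiter-Glo luminescence, normalized to controls.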

With `Cn1nc2c(cc1=O)CN(Cc1nc(C(C)(C)C)no1)CC2`, the cytotoxicity at 10 µM was -2.86%. Take `NC(=O)c1c[nH]nc1NC(=O)c1ccc(Cl)cc1`: the cytotoxicity at 10 µM came to 3.19%. On to `CCc1cc(N(C)Cc2[nH]nc3c2CCC3)nc(N2CCOCC2)n1`, for which the cytotoxicity at 10 µM amounted to 5.51%. On to `COCC(NC(=O)NCc1sc(C)nc1C)c1ccco1` (configuration not stated), for which the cytotoxicity at 10 µM is 6.75%. For `Cc1cnn(CCC(=O)N2CCC(Nc3cccnn3)CC2)c1`, the cytotoxicity at 10 µM is -8.11%.

Regarding `CC(=O)c1c(C)nn(CC(=O)N2CCCC2c2ccc(C(N)=O)s2)c1C` (configuration not stated), the cytotoxicity at 10 µM came to 1.16%. The same measure for `CCN1CC2(CC1=O)CN(C(=O)COC)CCN(S(C)(=O)=O)C2` (configuration not stated): 0.165%; for `Cc1cccc(CN2CCc3ncnc(N4CCOCC4)c3CC2)n1`: -4.95%. For the compound `FC(F)(F)C1CN(c2nc(-c3ccccc3)no2)CCO1` (configuration not stated), the cytotoxicity at 10 µM was -1.52%. In the case of `Cn1cc(CN2CCC3(CC2)CN(c2cccnc2)C(=O)CO3)cn1`, the cytotoxicity at 10 µM was -103%. For `CC(C)CCNC(=O)CNC(=O)N1CCc2c([nH]c3ccc(Cl)cc23)C1`, the cytotoxicity at 10 µM amounted to 6.73%.

For the compound `Cc1cc(NC(=O)NCC(C)O)n(C)n1` (configuration not stated), the cytotoxicity at 10 µM came to 1.69%. For the compound `Cc1ncc(CN2CCC(c3nc4cc(Cl)ccc4o3)CC2)s1`, the cytotoxicity at 10 µM was found to be 51.7%.

In the case of `CC(C)(C)c1csc(C2CCCCN2C(=O)CCn2cncn2)n1` (configuration not stated), the cytotoxicity at 10 µM was -4.34%. In the case of `CC1CCc2nc(NC(=O)CN(C)C(=O)c3ccco3)sc2C1` (configuration not stated), the cytotoxicity at 10 µM was -11.4%. Take `CC(=O)NCc1nc(CCOc2ccc(Cl)cc2)no1`: the cytotoxicity at 10 µM was -145%. As for `CCS(=O)(=O)NCCNC(=O)c1cc(Cl)c2c(c1)OCCCO2`, the cytotoxicity at 10 µM worked out at 5.98%.

With `CCCN1CCC(c2nc3ccc(NCc4cccnc4)cn3n2)CC1`, the cytotoxicity at 10 µM is -121%. On to `Fc1ccc(CN2CCc3ncnc(C4CC4)c3CC2)cc1`, for which the cytotoxicity at 10 µM is -147%.

As for `Cc1cc(C)c(CNC(=O)N2CCOC(c3ccccc3)C2)c(=O)[nH]1` (configuration not stated), the cytotoxicity at 10 µM amounted to 0.0687%. The same measure for `c1csc(CN2C[C@@H]3OCCN(CC4CCCO4)[C@@H]3C2)c1` (some centres not stated): -6.31%. Take `CN(CC(=O)Nc1cc(C(F)(F)F)c[nH]c1=O)Cc1ccccc1`: the cytotoxicity at 10 µM was found to be 12%. For `NC(=O)C1(CNC(=O)CCc2ccc(Cl)s2)CCOCC1`, the cytotoxicity at 10 µM worked out at 9.09%. With `O=C(CSc1ccccn1)N1CCN(CCO)[C@@H]2CS(=O)(=O)C[C@@H]21`, the cytotoxicity at 10 µM came to 9.87%.

For `CNc1cncc(C2CCCN2Cc2ccccn2)n1` (configuration not stated), the cytotoxicity at 10 µM stood at 0.0241%.

Take `COc1ccc2c(c1)CN(Cc1ccco1)C(=O)CCN2`: the cytotoxicity at 10 µM was -2.59%.

Take `CCOCCn1nc(C)cc1C(=O)N(C)Cc1cccc2ncccc12`: the cytotoxicity at 10 µM stood at 4.2%. As to `CCN(C)c1ncnc2c1CCN(C(=O)c1cccn1C)CC2`, the cytotoxicity at 10 µM was -67.8%. With `CCOCCN1CCO[C@H]2[C@H](OCc3ccccn3)CC[C@@H]21`, the cytotoxicity at 10 µM is -113%. On to `Cc1cc2c(=O)n3c(nc2s1)CCN(C(=O)c1c(C)noc1C)CC3`, for which the cytotoxicity at 10 µM stood at 17.7%. Turning to `CCSCCNC(=O)C(c1cccc(F)c1)N(C)C` (configuration not stated), the cytotoxicity at 10 µM is -11.9%. As for `CN(C)Cc1nnc2n1CCCN(C(=O)c1c[nH]cn1)C2`, the cytotoxicity at 10 µM stood at 3.77%. Take `Cc1cc(CN(C)C(=O)c2ccc(Cl)cc2N2CCCC2=O)no1`: the cytotoxicity at 10 µM was -15.9%.

For the compound `CCS(=O)(=O)CCN1CCN(C(C)c2cccnc2)CC1` (configuration not stated), the cytotoxicity at 10 µM worked out at 8.65%.

As for `O=C(Cn1ccc2ccc(Cl)cc21)/N=c1\[nH]nc(C2CCCO2)s1` (configuration not stated), the cytotoxicity at 10 µM was found to be 10.8%. As to `CNc1cncc(C2CCCN2C(=O)c2ccc3c(c2)OCCO3)n1` (configuration not stated), the cytotoxicity at 10 µM was -2.97%.

With `CC(C)NC[C@H]1COCc2nc3cccnc3n21`, the cytotoxicity at 10 µM is -5.38%. With `CCN1CCc2[nH]cnc2C12CCN(c1ccc(Cl)c(C(=O)O)n1)CC2`, the cytotoxicity at 10 µM amounted to 2.74%. Turning to `CCN1CC2(CCNCC2)COc2ccccc2S1(=O)=O`, the cytotoxicity at 10 µM is -3.06%.

`CC1=Nc2c(c(O)nn2C(C)C)C(c2cccnc2)S1` (configuration not stated): the cytotoxicity at 10 µM was 2.93%. The figure for `CN1CCC(c2nc3ccc(-c4ccccc4)cn3n2)CC1` is -5.29%; for `O=C(CN1CCCC1CCCO)NCc1ccccn1` (configuration not stated) it is -5.6%. On to `Cc1nn(C)c(C)c1CCC(=O)NCc1cccnc1OC1CCCC1`, for which the cytotoxicity at 10 µM is -4.38%. For `Cc1ccc(O[C@@H]2C[C@H]3CN(C(=O)c4cccnc4)CCN3C2)cc1`, the cytotoxicity at 10 µM came out at 1.06%. `CC(=O)N1N=C(c2ccccc2)OC1C(=O)NCCc1ccc(O)cc1` (configuration not stated): the cytotoxicity at 10 µM is -4%.

Take `Cc1nc(C)n(CC2CN(CCn3cccn3)CCO2)n1` (configuration not stated): the cytotoxicity at 10 µM is -0.665%. For `CC(C)N1CCO[C@H]2CN(C(=O)c3ccccn3)C[C@H]21`, the cytotoxicity at 10 µM was -67.6%. The same measure for `CC(=O)N1CCN(CCNS(=O)(=O)c2c(F)cccc2F)CC1`: -1.14%. For the compound `CC(C)c1nc(O)c2nnn(C[C@H]3CCCN(Cc4ccsc4)C3)c2n1`, the cytotoxicity at 10 µM is 1.8%.

Take `Cc1cnc(NS(=O)(=O)c2ccccc2)s1`: the cytotoxicity at 10 µM was -2.56%.

For the compound `CCOc1cc([C@H]2N[C@@H](c3nc(C)cs3)Cc3ccsc32)ccc1OC`, the cytotoxicity at 10 µM was 24.3%.

Take `Cc1nc(S(=O)(=O)CCn2cccn2)n(C2CCCC2)c1C`: the cytotoxicity at 10 µM is -0.829%. For `CCC1=N[C@@]2(CC[C@@H]3CN(CC(C)C)C[C@@H]32)C(=O)N1`, the cytotoxicity at 10 µM turned out to be 4.32%. As to `Cc1cc(CN2CCC3(CC2)COC(COCC2CC2)C3)no1` (configuration not stated), the cytotoxicity at 10 µM was -107%.

Regarding `COc1ccccc1-c1ncc(CN2C[C@H](O)[C@@H](N3CCCC3)C2)s1`, the cytotoxicity at 10 µM is -6.34%. As for `Cc1ccnc(NC(=O)C2(n3cnnn3)CCCCC2)c1`, the cytotoxicity at 10 µM is -0.0864%. Turning to `Cc1nnn2c1COCC(CNCc1nccs1)C2` (configuration not stated), the cytotoxicity at 10 µM was -109%. `c1ccc(-c2nnc3sc(CCN4CCCCCC4)nn23)cc1`: the cytotoxicity at 10 µM worked out at 1.11%. For `Cc1ccc(N2CCC(NC(C)c3ccc(C)o3)CC2)nc1` (configuration not stated), the cytotoxicity at 10 µM is -6.59%. As for `CN(C)C(CNCc1nc(-c2ccsc2)no1)c1cccs1` (configuration not stated), the cytotoxicity at 10 µM is 16.3%. Regarding `CS(=O)(=O)NCC1CCCN(c2ccc(C#N)cn2)C1` (configuration not stated), the cytotoxicity at 10 µM is -11.1%. As to `O=C1CC(c2ccc(F)cc2)Cc2[nH]c(=O)c(C(=O)O)cc21` (configuration not stated), the cytotoxicity at 10 µM was -3.65%. Turning to `Fc1cnc(N2CCCC3(CCN(Cc4nccs4)C3)C2)nc1` (configuration not stated), the cytotoxicity at 10 µM is -67.9%. As for `COc1cc(CN(C)C(=O)NCCC(=O)NC2CCCC2)ccc1SC`, the cytotoxicity at 10 µM was -8.9%. In the case of `O=C(NCCOc1ncc(Cl)cc1Cl)c1ccoc1`, the cytotoxicity at 10 µM was determined as 0.191%. Consider `Cc1csc2c(=O)n3c(nc12)CCN(C(=O)c1ccccn1)CC3`, for which the cytotoxicity at 10 µM is -10.2%. `O=C(CC1CCCC1)NCCn1nc2ccccn2c1=O`: the cytotoxicity at 10 µM came to 9.97%. The figure for `CC(c1ccccc1)n1c(SCC(=O)O)nnc1-c1ccn[nH]1` (configuration not stated) is -0.0682%; for `O=C(CCc1ccccn1)N1CCCC1` it is -6.96%. Turning to `CN(C)CCNC(=O)c1cc2c(s1)CCN2S(C)(=O)=O`, the cytotoxicity at 10 µM was found to be 0.705%.

As to `Cc1cc(C)n(CC2CN(CC(=O)NC3(C#N)CCCC3)CCO2)n1` (configuration not stated), the cytotoxicity at 10 µM is -2.49%. Take `CO[C@@H]1CC[C@H]2[C@H]1OCCN2Cc1ccc(F)cc1`: the cytotoxicity at 10 µM amounted to 1.82%.

Regarding `NC(=O)c1cnc(NC2CCC(c3ccccc3)CC2)c(Cl)c1` (configuration not stated), the cytotoxicity at 10 µM is 27.2%. Regarding `Cc1cc(CNC(=O)C2CCC(=O)N(Cc3ccccc3F)C2)on1` (configuration not stated), the cytotoxicity at 10 µM is -5.26%. With `CC(=O)NCc1ccc(C(=O)N2CCCC2c2cnn(C)c2)cc1` (configuration not stated), the cytotoxicity at 10 µM is -13.5%. In the case of `CCCC(=O)NC1CCN(c2ccccc2S(=O)(=O)CC)CC1`, the cytotoxicity at 10 µM was -2.78%. Regarding `Fc1cccc(Cl)c1CNCCOc1ccccn1`, the cytotoxicity at 10 µM is -11.4%. Consider `CCSCCC(=O)NS(=O)(=O)c1ccc2c(c1)OCCO2`, for which the cytotoxicity at 10 µM came to 0.35%.

For the compound `Cc1cc(C)c(CNC(=O)N2CCC(N3CCCC3)CC2)c(=O)[nH]1`, the cytotoxicity at 10 µM is -3.52%.

On to `COC(=O)COc1nc(C(C)C)no1`, for which the cytotoxicity at 10 µM was -6.22%. The figure for `CC(C)(O)CN1CCN(C(=O)c2cccc(CC#N)c2)CC1` is -13.4%. For `O=C(CC1CC1)N[C@@H]1CN(Cc2nccs2)C[C@@H]2CCCO[C@@H]21`, the cytotoxicity at 10 µM came out at 8.85%. As to `Cc1ccc(CN2CCN(C3CCCC3)CC2CCO)o1` (configuration not stated), the cytotoxicity at 10 µM is -6.05%. Consider `CCCNC(=O)N1CCC(Oc2cc(C)ccc2F)(C(=O)O)CC1`, for which the cytotoxicity at 10 µM is -23.8%. Regarding `CC(=O)c1cccc(CN2CC(Oc3ccccc3C)C2)c1`, the cytotoxicity at 10 µM was -4.16%. The same measure for `CC(C)CNC(=O)c1[nH]nc(C2CC2)c1Br`: 2.71%; for `COC(=O)c1ccc(NC(=O)[C@@H]2CCCN2C(=O)c2ccco2)s1`: -3.45%. As for `Cc1cn([C@H]2CCNC[C@]2(C)O)c(=O)[nH]c1=O`, the cytotoxicity at 10 µM is -6.22%.

Consider `COCc1nn(C)c2c1CN(C(=O)c1ccno1)CC2`, for which the cytotoxicity at 10 µM stood at 12.7%. Turning to `CC(NC(=O)N1CCC2(C1)OCCO2)c1ccc(F)cc1Cl` (configuration not stated), the cytotoxicity at 10 µM is -5.16%. In the case of `O=C(CN1CCC(c2ccnn2CCO)CC1)NC1CCCC1`, the cytotoxicity at 10 µM is -6.64%. Take `CCCc1noc(CNc2cc(C[S+](C)[O-])ccc2Cl)n1` (configuration not stated): the cytotoxicity at 10 µM is -5.18%. In the case of `CCn1nc(CC(C)C)cc1C(=O)NCCS(=O)(=O)N(C)C`, the cytotoxicity at 10 µM turned out to be 11.2%.

As to `CCN(c1ccc(C(=O)NCCCN2CCOCC2)cc1)S(=O)(=O)CC`, the cytotoxicity at 10 µM was found to be 1.34%. Take `Cc1noc([C@@]23CCO[C@@H]2CCN(C(=O)CN(C)C)C3)n1`: the cytotoxicity at 10 µM is 10.1%. `Fc1cnc(N2CCOC3(CCN(Cc4cccs4)CC3)C2)nc1`: the cytotoxicity at 10 µM was determined as 0.73%. On to `Cc1cc(C(C)NC(=O)CCN2C(=O)c3ccccc3C2=O)c(C)o1` (configuration not stated), for which the cytotoxicity at 10 µM was -7.82%.
